Laboratory results from ChEMBL document CHEMBL1255291, “Potent antimalarial activity of histone deacetylase inhibitor analogues” (Antimicrob Agents Chemother, 2008).
Values belong to the compound of their own block, whether it stands above or below them. Activity calls are given as the source filed them. No cut-off for these calls is given here.

What was measured:
[1] = Selectivity index, ratio of IC50 for neonatal foreskin fibroblasts to IC50 for chloroquine-resistant Plasmodium falciparum Dd2
[2] = Selectivity index, ratio of IC50 for neonatal foreskin fibroblasts to IC50 for chloroquine-sensitive Plasmodium falciparum 3D7
Plasmodium falciparum [3] = test: Antimalarial activity against Plasmodium falciparum infected in O+ human erythrocytes assessed as reduction in parasites at schizonts stage at 50 nM after 48 hrs by Giemsa staining based microscopy; assay type: functional, organism-based
Method in brief: (§1)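 Synchronous Dd2-infected erythrocytes at ring (~18 h postinvasion), trophozoite (~26 h) or schizont (~38 h) stage, starting parasitemia 0.2–1.0%, exposed to 50 or 200 nM; DMSO (<0.05%) vehicle controls. Parasitemia counted on Giemsa-stained thin smears over 2–4 days, at least 1,000 erythrocytes by two counters. 48 h means compared by ANOVA; three independent experiments.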

Plasmodium falciparum [4] = test: Antimalarial activity against Plasmodium falciparum infected in O+ human erythrocytes assessed as reduction in parasites at ring stage at 200 nM after 48 hrs by Giemsa staining based microscopy; assay type: functional, organism-based; method in brief: as §1
Plasmodium falciparum [5] = test: Antimalarial activity against Plasmodium falciparum infected in O+ human erythrocytes assessed as reduction in parasites at ring stage at 50 nM after 48 hrs by Giemsa staining based microscopy; assay type: functional, organism-based; method in brief: as §1
Plasmodium falciparum [6] = test: Antimalarial activity against Plasmodium falciparum infected in O+ human erythrocytes assessed as reduction in parasites at trophozoites stage at 50 nM after 48 hrs by Giemsa staining based microscopy; assay type: functional, organism-based; method in brief: as §1
[7] = Toxicity in neonatal foreskin fibroblasts; assay type: ADME, cell-based; conditions: Fibroblast
Plasmodium falciparum [8] = test: Inhibition of HDAC in Plasmodium falciparum Dd2 infected in O+ human erythrocytes assessed as alteration of histone acetylation at 20 to 500 nM after 3.5 hrs by Westen blot; assay type: organism-based
Method in brief: (§2)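 Late-trophozoite Dd2-infected erythrocytes (3 x 10^9) treated 3.5 h at 37°C at 20, 100 or 500 nM, DMSO vehicle controls. Saponin lysis, histones acid-extracted in 0.5 M HCl, acetone-precipitated, run on 15% SDS-PAGE (silver stain for loading). Western blot with anti-tetra-acetyl histone H4 antiserum (1:2,000), then HRP anti-rabbit (1:5,000).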

Plasmodium falciparum [9] = test: Antimalarial activity against Plasmodium falciparum infected in O+ human erythrocytes assessed as reduction in parasites at trophozoites stage at 200 nM after 48 hrs by Giemsa staining based microscopy; assay type: functional, organism-based; method in brief: as §1
Plasmodium falciparum [10] = test: Antimalarial activity against chloroquine-sensitive Plasmodium falciparum 3D7 infected in O+ human erythrocytes by [3H]hypoxanthine incorporation assay; assay type: functional, organism-based; conditions: 3D7, 3 h
Plasmodium falciparum [11] = test: Antimalarial activity against chloroquine-resistant Plasmodium falciparum Dd2 infected in O+ human erythrocytes by [3H]hypoxanthine incorporation assay; assay type: functional, organism-based
Method in brief: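 Parasites cultured in O+ human erythrocytes in RPMI 1640 with 10% heat-inactivated human serum. Synchronous ring-stage infected cells were set at 0.25% parasitemia and 2.5% hematocrit, and growth was measured by [3H]hypoxanthine incorporation. IC50 was taken against DMSO controls by linear interpolation of inhibition curves. Chloroquine served as the internal control. Triplicate wells, at least four separate occasions.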

Plasmodium falciparum [12] = test: Antimalarial activity against Plasmodium falciparum infected in O+ human erythrocytes assessed as reduction in parasites at schizonts stage at 200 nM after 48 hrs by Giemsa staining based microscopy; assay type: functional, organism-based; method in brief: as §1
[13] = Selectivity index, ratio of IC50 for human WI38 cells to IC50 for chloroquine-sensitive Plasmodium falciparum 3D7
[14] = Selectivity index, ratio of IC50 for human WI38 cells to IC50 for chloroquine-resistant Plasmodium falciparum Dd2
[15] = Toxicity in human WI38 cells; assay type: cell-based, WI-38
[16] = Toxicity in breast fibroblasts; assay type: cell-based; conditions: Fibroblast
Plasmodium falciparum [17] = test: Inhibition of HDAC in Plasmodium falciparum Dd2 infected in O+ human erythrocytes assessed as alteration of histone acetylation at 500 nM after 3.5 hrs by Westen blot; assay type: organism-based; method in brief: as §2
[18] = Selectivity index, ratio of IC50 for african green monkey (Cercopithecus aethiops) Vero cells to IC50 for chloroquine-sensitive Plasmodium falciparum D6; assay type: toxicity, cell-based; conditions: read-out: Ratio IC50
Plasmodium falciparum [19] = test: Antimalarial activity against chloroquine-resistant Plasmodium falciparum W2 infected in O+ human erythrocytes by [3H]hypoxanthine incorporation assay; assay type: functional, organism-based
[20] = Selectivity index, ratio of IC50 for african green monkey (Cercopithecus aethiops) Vero cells to IC50 for chloroquine-resistant Plasmodium falciparum W2; assay type: toxicity, cell-based; conditions: read-out: Ratio IC50
[21] = Toxicity in african green monkey Vero cells; assay type: cell-based; conditions: African green monkey (Chlorocebus sabaeus)
Plasmodium falciparum [22] = test: Antimalarial activity against chloroquine-sensitive Plasmodium falciparum D6 infected in O+ human erythrocytes by [3H]hypoxanthine incorporation assay; assay type: functional, organism-based
Plasmodium falciparum [23] = test: Antimalarial activity against Plasmodium falciparum; assay type: functional, organism-based
Method in brief: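 Dd2 and 3D7 grown in O-positive human erythrocytes, RPMI 1640 with 10% heat-inactivated human serum. Synchronous ring-stage infected cells, 0.25% parasitemia, 2.5% hematocrit; growth read as [3H]hypoxanthine incorporation versus DMSO controls. IC50 taken by linear interpolation of inhibition curves. Chloroquine as internal control; triplicate wells, at least four separate occasions.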

SMILES: O=C(CCCCC[C@H](NC(=O)c1cc2ccccc2[nH]1)C(=O)Nc1cccc2cccnc12)NO
Ratio IC50 [1]: 10
Ratio IC50 [2]: 26
inhibition (Plasmodium falciparum [3]): Active
inhibition (Plasmodium falciparum [4]): Active
inhibition (Plasmodium falciparum [5]): Active
inhibition (Plasmodium falciparum [6]): Active
IC50 [7]: 337 nM
inhibition (Plasmodium falciparum [8]): Active
inhibition (Plasmodium falciparum [9]): Active
IC50 (Plasmodium falciparum [10]): 13 nM
IC50 (Plasmodium falciparum [11]): 33 nM
inhibition (Plasmodium falciparum [12]): Active

SMILES: O=C(/C=C/c1ccccc1)N[C@@H](CCCCCC(=O)NO)C(=O)Nc1cccc2cccnc12
Ratio IC50 [1]: 32
Ratio IC50 [2]: 83
inhibition (Plasmodium falciparum [3]): Active
inhibition (Plasmodium falciparum [4]): Active
inhibition (Plasmodium falciparum [5]): Active
inhibition (Plasmodium falciparum [6]): Active
IC50 [7]: 1240 nM
inhibition (Plasmodium falciparum [8]): Active
inhibition (Plasmodium falciparum [9]): Active
IC50 (Plasmodium falciparum [10]): 15 nM
IC50 (Plasmodium falciparum [11]): 39 nM
inhibition (Plasmodium falciparum [12]): Active

SMILES: CN(C)c1ccc(C(=O)N[C@@H](CSCCCC(=O)NO)C(=O)NCc2ccccc2)cc1
Ratio IC50 [1]: 2
IC50 [7]: 350 nM
IC50 (Plasmodium falciparum [11]): 169 nM

SMILES: Nc1ccccc1NC(=O)c1ccc(CNC(=O)OCc2cccnc2)cc1 [ENTINOSTAT]
selectivity ratio [13]: > 2.4
selectivity ratio [14]: > 2.6
IC50 [15]: > 20000 nM
IC50 [16]: 20000 nM
IC50 (Plasmodium falciparum [10]): 8300 nM
IC50 (Plasmodium falciparum [11]): 7800 nM

SMILES: CC(/C=C/C(=O)NO)=C\[C@@H](C)C(=O)c1ccc(N(C)C)cc1 [TRICHOSTATIN]
Ratio IC50 [1]: 25
Ratio IC50 [2]: 18
inhibition (Plasmodium falciparum [4]): Active
IC50 [7]: 200 nM
inhibition (Plasmodium falciparum [9]): Active
IC50 (Plasmodium falciparum [10]): 11 nM
IC50 (Plasmodium falciparum [11]): 8 nM
inhibition (Plasmodium falciparum [12]): Active
inhibition (Plasmodium falciparum [17]): Active

SMILES: CC(C)(C)OC(=O)N[C@@H](CCCCCS)C(=O)NC1CCCC1
IC50 (Plasmodium falciparum [10]): 15200 nM
IC50 (Plasmodium falciparum [11]): 19900 nM

SMILES: O=C(CCCCC[C@H](NC(=O)c1cc2ccccc2[nH]1)C(=O)NCc1ccccc1)NO
Ratio IC50 [1]: 20
Ratio IC50 [2]: 37
IC50 [7]: 1260 nM
IC50 (Plasmodium falciparum [10]): 34 nM
IC50 (Plasmodium falciparum [11]): 63 nM

SMILES: O=C(/C=C/c1ccccc1)N[C@@H](CCCCCC(=O)NO)C(=O)NCc1ccccc1
Ratio IC50 [1]: 39
Ratio IC50 [2]: 118
IC50 [7]: 4010 nM
IC50 (Plasmodium falciparum [10]): 34 nM
IC50 (Plasmodium falciparum [11]): 102 nM

SMILES: O=C(CCCCC[C@H](NC(=O)OCc1ccccc1)C(=O)Nc1ccc(-c2ccccc2)cc1)NO
Ratio IC50 [1]: 21
Ratio IC50 [2]: 76
IC50 [7]: 2200 nM
IC50 (Plasmodium falciparum [10]): 29 nM
IC50 (Plasmodium falciparum [11]): 105 nM

SMILES: CN(C)c1ccc(C(=O)N[C@@H](CSCCCC(=O)NO)C(=O)NC2CCCc3ccccc32)cc1 (stereo not given in full)
Ratio IC50 [1]: 7
IC50 [7]: 2200 nM
IC50 (Plasmodium falciparum [11]): 305 nM

SMILES: O=C(CCCCC[C@H](NC(=O)c1ccc(Br)cc1)C(=O)NCc1ccccc1)NO
Ratio IC50 [1]: 17
Ratio IC50 [2]: 64
IC50 [7]: 5860 nM
IC50 (Plasmodium falciparum [10]): 91 nM
IC50 (Plasmodium falciparum [11]): 334 nM

SMILES: O=C(CCCSC[C@H](NC(=O)c1ccc(Br)cc1)C(=O)NCc1ccccc1)NO
Ratio IC50 [1]: 13
IC50 [7]: 830 nM
IC50 (Plasmodium falciparum [11]): 125 nM

SMILES: O=C(/C=C\c1ccccc1)N[C@@H](CSCCCC(=O)NO)C(=O)NCc1ccccc1
Ratio IC50 [1]: 2
IC50 [7]: 800 nM
IC50 (Plasmodium falciparum [11]): 339 nM

SMILES: O=C(CCCCCCC(=O)NO)NO [SUBEROHYDROXAMIC ACID]
selectivity ratio [18]: > 21
IC50 (Plasmodium falciparum [19]): 1780 nM
selectivity ratio [20]: > 21
IC50 [21]: > 20000 nM
IC50 (Plasmodium falciparum [22]): 940 nM

SMILES: O=C(CCCCC[C@H](NC(=O)c1ccc(Br)cc1)C(=O)Nc1ccc(-c2ccccc2)cc1)NO
Ratio IC50 [1]: 5
Ratio IC50 [2]: 9
IC50 [7]: 190 nM
IC50 (Plasmodium falciparum [10]): 22 nM
IC50 (Plasmodium falciparum [11]): 41 nM

SMILES: CN(C)c1ccc(C(=O)N[C@@H](CCCCCC(=O)NO)C(=O)Nc2cccc3cccnc23)cc1
Ratio IC50 [1]: 8
Ratio IC50 [2]: 30
IC50 [7]: 570 nM
IC50 (Plasmodium falciparum [10]): 19 nM
IC50 (Plasmodium falciparum [11]): 71 nM

SMILES: CN(C)c1ccc(NC(=O)[C@H](CSCCCC(=O)NO)NC(=O)c2ccc(N(C)C)cc2)cc1
Ratio IC50 [1]: 12
IC50 [7]: 600 nM
IC50 (Plasmodium falciparum [11]): 48 nM

SMILES: CN(C)c1ccc(C(=O)N[C@@H](CSCCCC(=O)NO)C(=O)Nc2ccc(-c3ccccc3)cc2)cc1
Ratio IC50 [1]: 3
IC50 [7]: 320 nM
IC50 (Plasmodium falciparum [11]): 128 nM

SMILES: CC(NC(=O)c1ccccc1/N=C/c1c(O)ccc2ccccc12)c1ccccc1 (stereo not given) [SIRTINOL]
Ratio IC50 [1]: 2.7
Ratio IC50 [2]: 1.9
IC50 [7]: > 25000 nM
IC50 (Plasmodium falciparum [10]): 12900 nM
IC50 (Plasmodium falciparum [11]): 9100 nM

IC50 (Plasmodium falciparum [23]): 3200 nM
SMILES: O=C(CCCCCCCC(=O)NO)NO [AZELAIC BIS HYDROXAMIC ACID]
